Published values of several laboratories.
Compare with care: the assays were run in different laboratories. In brackets after ≈: the same amount, converted by molar mass.
Cell line: MDA-MB-231
Observed: cell growth or viability

Nc1nc(S)nc(O)c1N=Cc1cn(-c2ccccc2)nc1-c1ccc(Cl)cc1 — CC50 (48 h): 18.4 µM
COc1cccc2c1C(=O)c1c(O)c3c(c(O)c1C2=O)C[C@@](O)(C(=O)CO)C[C@@H]3O[C@H]1C[C@H](N)[C@H](O)[C@H](C)O1 — IC50 (MTT; 24 h): 7.19 µg/mL (≈ 13.2 µM)
O=C(Nc1ccc(Oc2nc3ccccc3n3cnnc23)cc1)Nc1cccc(Cl)c1 — viability (MTT; 3.125 µM; 24 h): 100%
COc1ccc(-c2nn(-c3ccccc3)cc2C=Nc2c(N)nc(S)nc2O)cc1 — CC50 (48 h): > 20 µM
NCCC(=O)Nc1ccc(/N=c2\cc(-c3ccc4c(c3)OCO4)oc3ccccc23)cc1 — inhibition (CCK-8; 1 µM): 5.95%
COc1cccc2c1C(=O)c1c(O)c3c(c(O)c1C2=O)C[C@@](O)(C(=O)CO)C[C@@H]3O[C@H]1C[C@H](N)[C@H](O)[C@H](C)O1 — EC50 (MTT; 72 h): 0.022 µM
NCCC(=O)Nc1ccccc1/N=c1\cc(-c2ccc3nc(N)oc3c2)oc2ccccc12 — inhibition (CCK-8; 1 µM): 68.6%
O=C(Nc1ccc(Cl)cc1)Nc1ccc(Oc2nc3ccccc3n3cnnc23)cc1 — viability (MTT; 100 µM; 24 h): 46.6%
Cc1ccc(C=NNC(=O)C2CC(=O)N(c3ccc(F)cc3F)C2)cc1 (centres unmarked) — EC50 (MTT; 72 h): 22.8 µM
COc1ccc2/c(=N/c3ccccc3NC(=O)[C@H](C)N)cc(-c3ccc4c(c3)OCCO4)oc2c1 — inhibition (CCK-8; 1 µM): 13.8%
COc1cccc(NC(=O)Nc2ccc(Oc3nc4ccccc4n4cnnc34)cc2)c1 — viability (MTT; 3.125 µM; 24 h): 91.5%
CCN(N=Cc1ccc(Br)cc1)C(=O)C1CC(=O)N(c2ccc(F)cc2F)C1 (centres unmarked) — EC50 (MTT; 72 h): 32.9 µM
C[C@H](N)C(=O)Nc1ccccc1/N=c1\cc(-c2ccc3c(c2)OCCO3)oc2c(N)cccc12 — inhibition (CCK-8; 1 µM): -1.6%
O=C(Nc1ccccc1)Nc1ccc(Oc2nc3ccccc3n3cnnc23)cc1 — viability (MTT; 50 µM; 24 h): 59.2%
